{"data": "Assay results pooled from the literature"}
{"Compound": "OCc1ccc(-c2nn(Cc3ccccc3)c3ccccc23)o1", "test system": "male CD-1 mouse, plasma", "conditions": "oral, 10 mg/kg", "measurement": "AUC(0-t)", "value": "218 ng·h/mL"}
{"Compound": "CC(C)[C@@H](CS(=O)(=O)C(C)C)N1C(=O)[C@@](C)(CC(=O)O)C[C@H](c2cccc(Cl)c2)[C@H]1c1ccc(Cl)cc1", "test system": "FVB mouse, brain", "conditions": "oral, 20 mg/kg, single dose", "measurement": "AUC(0-inf)", "value": "36.3 ng·h/mL"}
{"Compound": "CO[C@H]1/C=C/O[C@@]2(C)Oc3c(C)c(O)c4c(c3C2=O)C2=NC3(CCN(CC(C)C)CC3)NC2=C(NC(=O)/C(C)=C\\C=C\\[C@H](C)[C@H](O)[C@@H](C)[C@@H](O)[C@@H](C)[C@H](OC(C)=O)[C@@H]1C)C4=O", "test system": "female CD-1 mouse, plasma", "conditions": "intravenous, 5 mg/kg", "measurement": "AUC", "value": "8070 ng·h/mL"}
{"Compound": "CN(C)C(=O)c1cc2cnc(Nc3ccc(-c4ccc5c(=O)cc(N6CCOCC6)oc5c4)cc3)nc2n1C1CCCC1", "test system": "BALB/c mouse, plasma", "conditions": "oral, 20 mg/kg", "measurement": "AUC(0-inf)", "value": "2890 ng·h/mL"}
{"Compound": "OCc1nc2ccc(NCc3ccc(C(F)(F)F)cc3)cc2[nH]1", "test system": "male BALB/c mouse, plasma", "conditions": "intravenous, 1 mg/kg", "measurement": "AUC(0-inf)", "value": "482 ng·h/mL"}
{"Compound": "CCOC(=O)c1c(NC(=O)CNC(C)C)sc2c1CCCCC2", "test system": "male mouse, plasma", "conditions": "intraperitoneal, 5 mg/kg, single dose", "measurement": "AUC(0-inf)", "value": "311 ng·h/mL"}
{"Compound": "O=C1CCC(N2Cc3cc(C4CCN(Cc5ccccc5)CC4)ccc3C2=O)C(=O)N1 (stereo not shown)", "test system": "male CD-1 mouse, plasma", "conditions": "intravenous, 1 mg/kg", "measurement": "AUC(0-inf)", "value": "355 ng·h/mL"}
{"Compound": "COc1cccc2c(N3CCC(CCP(=O)(O)O)CC3)ncnc12", "test system": "female C57BL/6 mouse, serum", "conditions": "subcutaneous, 50 mg/kg", "measurement": "AUC(0-inf)", "value": "18300 ng·h/mL"}
{"Compound": "NCc1cc2c(cc1F)C(=O)N(C1CCC(=O)NC1=O)C2 (stereo not shown)", "test system": "male CD-1 mouse, plasma", "conditions": "oral, 10 mg/kg", "measurement": "AUC(0-inf)", "value": "262 ng·h/mL"}
{"Compound": "COCC(=O)N1CCc2[nH]c3c(Cl)c(Cl)ccc3c2[C@@H]1C", "test system": "C57BL/6 mouse, blood", "conditions": "oral, 20 mg/kg", "measurement": "AUC(0-inf)", "value": "8.24 µM·h"}
{"Compound": "NCc1ccc(-c2nn(Cc3ccncc3)c3ccccc23)o1", "test system": "male CD-1 mouse, plasma", "conditions": "intraperitoneal, 30 mg/kg", "measurement": "AUC(0-t)", "value": "5240 ng·h/mL"}
{"Compound": "Cc1nc2ccc(OCc3ccc(C(F)(F)F)cc3)cc2[nH]1", "test system": "male BALB/c mouse, plasma", "conditions": "intravenous, 1 mg/kg", "measurement": "AUC(0-inf)", "value": "3800 ng·h/mL"}
{"Compound": "O=C1CCC(N2Cc3cc(CO)c(F)cc3C2=O)C(=O)N1 (stereo not shown)", "test system": "male CD-1 mouse, plasma", "conditions": "intravenous, 1 mg/kg", "measurement": "AUC(0-inf)", "value": "316 ng·h/mL"}
